pKd: −log10 of the molar value. Read-outs that look alike come from different tables or passages of the source.
How the values were obtained:
nuclear NF-κB = type: cell-based, human; conditions: concentration of 500 nM, THP-1 cells, R848 1 μg/mL, Figure S2
How it was run: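 THP-1 cells were seeded at 2 × 10^6 cells/well and differentiated with PMA (100 ng/mL) for 24 h at 37 °C, 5% CO2. Medium was switched to unsupplemented RPMI, then R848 (1 μg/mL) plus test compound was added for 2 h. Nuclear fractions were extracted and quantified by BCA, run on 10% SDS-PAGE and blotted. Probed with anti-p65 (1:1000), then HRP anti-rabbit (1:10000), chemiluminescence. Lamin A/C was the nuclear control.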

TLR7 = target: T1, TLR7 (Homo sapiens, UniProt Q9NYK1); experiment: TLR selectivity assay; type: cell-based; conditions: HEK-Blue hTLR7 cells, R848 1 μg/mL
T1 sequence (Q9NYK1 27-1049): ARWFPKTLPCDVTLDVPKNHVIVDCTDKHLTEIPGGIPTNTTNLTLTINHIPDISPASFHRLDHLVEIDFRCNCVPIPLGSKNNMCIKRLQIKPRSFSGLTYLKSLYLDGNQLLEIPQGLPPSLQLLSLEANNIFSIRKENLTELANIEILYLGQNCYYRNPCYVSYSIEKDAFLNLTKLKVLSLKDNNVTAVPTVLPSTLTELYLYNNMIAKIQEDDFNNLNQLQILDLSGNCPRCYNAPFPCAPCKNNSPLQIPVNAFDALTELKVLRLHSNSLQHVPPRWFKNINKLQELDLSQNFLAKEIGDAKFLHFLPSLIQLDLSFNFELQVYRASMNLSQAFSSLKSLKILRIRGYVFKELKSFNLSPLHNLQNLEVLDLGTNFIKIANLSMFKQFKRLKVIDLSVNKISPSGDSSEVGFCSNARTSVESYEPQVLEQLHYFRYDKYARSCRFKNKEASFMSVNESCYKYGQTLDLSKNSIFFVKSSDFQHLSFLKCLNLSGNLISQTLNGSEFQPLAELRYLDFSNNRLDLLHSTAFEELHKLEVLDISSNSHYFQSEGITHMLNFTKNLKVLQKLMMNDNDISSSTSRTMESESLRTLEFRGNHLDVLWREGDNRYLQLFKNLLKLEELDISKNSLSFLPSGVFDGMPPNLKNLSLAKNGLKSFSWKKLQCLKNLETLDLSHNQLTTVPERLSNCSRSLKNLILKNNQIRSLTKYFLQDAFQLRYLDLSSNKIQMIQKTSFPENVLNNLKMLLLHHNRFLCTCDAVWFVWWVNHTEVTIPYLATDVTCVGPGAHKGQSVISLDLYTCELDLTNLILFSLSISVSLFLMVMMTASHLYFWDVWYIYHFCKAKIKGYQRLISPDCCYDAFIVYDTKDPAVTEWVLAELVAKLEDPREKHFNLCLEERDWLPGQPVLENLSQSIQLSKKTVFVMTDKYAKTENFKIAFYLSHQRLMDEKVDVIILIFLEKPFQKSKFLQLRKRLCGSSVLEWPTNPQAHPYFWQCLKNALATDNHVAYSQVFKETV
How it was run: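 HEK-Blue hTLR7 cells were seeded at 7.5 × 10^4 cells/well in DMEM with 10% heat-inactivated FBS. Cells received R848 (1 μg/mL) with varied test-compound concentrations for 24 h at 37 °C, 5% CO2. Supernatant SEAP was developed with Quanti-Blue (30 min–1 h, 37 °C) and read at 620 nm. Normalised with R848-only as 100% and untreated as 0% activation. Three biological replicates, each in triplicate.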

mouse TLR9 = target: T2, mouse TLR9 (Mus musculus, UniProt Q9EQU3); experiment: IL-12p40 production in splenocytes from hTLR8tg/TLR7-KO mice, TLR9 agonist 1018; type: cell-based; conditions: 1018 7.1 ug/mL
T2 sequence (Q9EQU3 26-1032): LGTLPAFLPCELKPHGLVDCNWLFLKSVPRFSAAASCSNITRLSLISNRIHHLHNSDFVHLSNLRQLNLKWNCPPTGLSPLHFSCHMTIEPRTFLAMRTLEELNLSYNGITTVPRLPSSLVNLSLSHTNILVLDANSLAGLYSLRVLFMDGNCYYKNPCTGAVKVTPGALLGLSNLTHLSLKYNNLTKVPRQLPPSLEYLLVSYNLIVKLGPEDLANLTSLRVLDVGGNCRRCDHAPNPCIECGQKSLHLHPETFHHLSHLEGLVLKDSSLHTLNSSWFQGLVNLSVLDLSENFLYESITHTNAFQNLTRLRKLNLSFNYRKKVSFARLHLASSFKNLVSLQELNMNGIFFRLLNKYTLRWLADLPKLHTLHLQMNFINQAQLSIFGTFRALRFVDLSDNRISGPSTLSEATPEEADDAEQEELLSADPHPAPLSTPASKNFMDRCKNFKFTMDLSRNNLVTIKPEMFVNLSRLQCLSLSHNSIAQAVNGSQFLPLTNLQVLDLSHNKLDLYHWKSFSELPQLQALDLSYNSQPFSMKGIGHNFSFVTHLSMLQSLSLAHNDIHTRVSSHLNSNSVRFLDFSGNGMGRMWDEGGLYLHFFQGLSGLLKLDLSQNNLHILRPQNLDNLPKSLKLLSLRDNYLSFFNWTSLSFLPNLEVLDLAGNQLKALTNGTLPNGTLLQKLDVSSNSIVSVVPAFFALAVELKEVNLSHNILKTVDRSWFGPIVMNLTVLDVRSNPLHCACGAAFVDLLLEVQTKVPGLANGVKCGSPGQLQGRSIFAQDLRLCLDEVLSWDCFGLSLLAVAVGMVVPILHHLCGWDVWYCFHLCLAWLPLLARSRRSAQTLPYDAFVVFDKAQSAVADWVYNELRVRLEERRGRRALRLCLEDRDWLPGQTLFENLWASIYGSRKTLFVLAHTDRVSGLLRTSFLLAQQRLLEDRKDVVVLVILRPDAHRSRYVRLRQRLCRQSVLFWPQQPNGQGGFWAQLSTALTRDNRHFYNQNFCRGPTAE
How it was run: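 Splenocytes from female […] mice carrying a human TLR8 transgene, prepared by straining and red-cell lysis. Incubated with a dilution series of test compound plus a constant amount of CpG phosphorothioate DNA oligonucleotide 1018 (TLR9 agonist) for 48 h. IL-12p40 measured in culture supernatants. Curves come from a single spleen.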

ectodomain of human TLR8 = conditions: read-out: dissociation constant (Kd), et al., cited from earlier work

| effect on TLR7 (TLR7) | activity against mouse TLR9 (mouse TLR9) | Structure (SMILES) | reduction of nuclear NF-κB (nuclear NF-κB) | pKd (ectodomain of human TLR8; ITC, ectodomain of human TLR8, ref Zhang, 2018) | pKd (ectodomain of human TLR8; TLR8 and R848, ref Tanji, 2015) |
| --- | --- | --- | --- | --- | --- |
| not affected below ~μM concentration | no activity | COc1ccc2c(-c3ccc(O)c(C)c3)ccnc2c1 [CU-CPT9a] | significant reduction | – | – |
| not affected below ~μM concentration | no activity | Cc1cc(-c2ccnc3cc(O)ccc23)ccc1O [CU-CPT9b] | – | 7.68 | – |
| – | – | CCOCc1nc2c(N)nc3ccccc3c2n1CC(C)(C)O [R848, reference compound] | – | – | 6.70 |

Reference: paper PMC6195466 (Cell chemical biology, 2018)
